# Experimental data from different studies.
# Lines come from different studies, so protocols differ.
# Target: Calcium/calmodulin-dependent protein kinase type II subunit beta (CAMK2B, Homo sapiens, UniProt Q13554)
Structure (SMILES),observed,method,concentration,remaining binding
CN(c1nccc(-c2cnn3ncccc23)n1)C1CC1,binding,,1 µM,84%
CN(c1ccnc(CNc2nc(Nc3ccc4c(c3)CC(=O)N4)ncc2C(F)(F)F)n1)S(C)(=O)=O,cell-free assay,competition with immobilised ligand,1 µM,86%
C[C@@H]1CCN(c2nccc(-c3cnn4ncccc34)n2)C1,binding,,1 µM,78%
C=CC(=O)N1CCC(C(=O)NCC(=O)N2CCN(c3nc(-c4cnc(N)nc4C(F)F)nc(N4CCOCC4)n3)CC2)CC1,binding,competition with immobilised ligand,1 µM,100%
CO[C@H]1CC[C@H](CNc2ccc(S(=O)(=O)NC(=O)c3ccc(N4CCN(CC5=C(c6ccc(Cl)cc6)CC(C)(C)CC5)CC4)cc3Oc3cnc4[nH]ccc4c3)cc2[N+](=O)[O-])CC1,cell-free assay,competition with immobilised ligand,1 µM,80%
FC(F)(F)Oc1cccc(-c2cnc3ccc(-c4ccncc4)nn23)c1,cell-free assay,competition with immobilised ligand,5 µM,47%
CN(C)c1ncc(F)c(-c2cnn3ncccc23)n1,binding,,1 µM,65%
O=C(NCCCN1CCOCC1)c1ccc(Nc2nccc(-c3cc4ccccc4s3)n2)cc1,binding,competition with immobilised ligand,1 µM,83%
C[C@H](c1ccnc(Nc2nc3ccc(-c4cc(N(C)C)ncn4)cc3[nH]2)c1)N1CCN(C(=O)CC(F)(F)F)CC1,cell-free assay,competition with immobilised ligand,0.1 µM,92%
O=C(c1ccc(Nc2ncc(Cl)c(-c3cc4ccccc4s3)n2)cc1)N1CCC(N2CCCC2)CC1,binding,competition with immobilised ligand,1 µM,83%
CN([C@@H]1CCc2c(CC(=O)O)c3cc(S(C)(=O)=O)ccc3n2C1)S(=O)(=O)c1ccc(F)cc1,cell-free assay,competition with immobilised ligand,1 µM,100%
Nc1ncc2c(n1)-c1c([nH]c3ccc(C#CC4CC4)cc13)CCCC2,binding,competition with immobilised ligand,1 µM,100%
CC1CCCN1c1nccc(-c2cnn3ncccc23)n1 (stereo not drawn),binding,,1 µM,98%
c1ccc(N2CCN(Cc3nc4ccccc4[nH]3)CC2)nc1,cell-free assay,competition with immobilised ligand,1 µM,100%
CCN1CCN(Cc2ccc(C(=O)Nc3ccc(C)c(Oc4ccc5c(c4)CC(=O)N5)c3)cc2C(F)(F)F)CC1,binding,competition with immobilised ligand,1 µM,100%
C[C@H](NC(=O)c1cnc2n1[C@](C)(Cc1ccc(C#N)cc1)C(=O)N2c1cc(Cl)c(F)c(Cl)c1)C(=O)NC1(c2ccccn2)CC1,cell-free assay,competition with immobilised ligand,1 µM,100%
O=C(c1ccc(Nc2nccc(-c3cc4ccccc4s3)n2)cc1)N1CCC(N2CCCC2)CC1,binding,competition with immobilised ligand,1 µM,100%
CN(C)c1nccc(-c2cnc3ncccn23)n1,binding,,1 µM,89%
O=C(Nc1c[nH]nc1C(=O)NC1CCNCC1)c1cc(F)cc(F)c1,binding,competition with immobilised ligand,1 µM,100%
COc1cnc(Nc2cccc(S(N)(=O)=O)c2)nc1N1CCN(c2ccccc2)C(=O)C1,binding,competition with immobilised ligand,1 µM,100%
N[C@H]1CCN(c2nccc(-c3cnn4ncccc34)n2)C1,binding,,1 µM,100%
